Source: ChEMBL document CHEMBL3763114, “Syntheses and biological evaluation of 1,2,3-triazole and 1,3,4-oxadiazole derivatives of imatinib” (Bioorg Med Chem Lett, 2016)

Experiments:
K562 [1] = experiment: Antiproliferative activity against human K562 cells assessed as inhibition of cell survival after 72 hrs by MTT assay; format: functional, cell-based; conditions: K562, 72 h
Outline: (§1)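 Each of the three leukemia lines (K562, HL60, KG1a) was incubated with the compounds for 72 h. The survival rate was then read by MTT viability assay, with imatinib run as the positive control. Inhibitory activity is reported as IC50 in μM.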

[2] = Antiproliferative activity against human HL60 cells assessed as inhibition of cell survival after 72 hrs by MTT assay; format: functional, cell-based; conditions: HL-60, 72 h; outline: as §1
[3] = Antiproliferative activity against human KG1a cells assessed as inhibition of cell survival after 72 hrs by MTT assay; format: functional, cell-based; conditions: KG-1a; outline: as §1
K562 [4] = experiment: Antiproliferative activity against human K562 cells assessed as reduction in cell viability after 72 hrs by resazurin assay; format: functional, cell-based; conditions: K562, 72 h
[5] = Cytotoxicity against human 293T cells assessed as growth inhibition; format: cell-based, HEK-293T
[6] = Potency index, ratio of imatinib IC50 to compound IC50 for antiproliferative activity against human KG1a cells; format: functional

Compound | IC50 (K562 [1]) [µM] | IC50 [2] [nM] | IC50 [3] [µM] | IC50 (K562 [4]) [nM] | CC50 [5] [µM] | Ratio IC50 [6]
Cc1ccc(-n2cc(-c3ccc(C)c(C(F)(F)F)c3)nn2)cc1Nc1nccc(-c2cccnc2)n1 | > 30 | > 30000 | > 30 | – | – | –
Cc1ccc(-c2nnc(-c3cc(C(F)(F)F)cc(C(F)(F)F)c3)o2)cc1Nc1nccc(-c2cccnc2)n1 | > 30 | > 30000 | > 30 | – | – | –
Cc1ccc(-n2cc(-c3ccc(CN4CCN(C)CC4)cc3)nn2)cc1Nc1nccc(-c2cccnc2)n1 | 0.79 | – | – | 890 | 14.9 | –
Cc1ccc(-c2cn(-c3ccc(CN4CCN(C)CC4)c(C(F)(F)F)c3)nn2)cc1Nc1nccc(-c2cccnc2)n1 | 0.03 | 20 | 1.04 | – | 2.66 | –
CCN(CC)c1ccc(-n2cc(-c3ccc(C)c(Nc4nccc(-c5cccnc5)n4)c3)nn2)cc1 | > 30 | 13600 | 2.93 | – | – | –
Cc1ccc(-c2cn(-c3cc(C(F)(F)F)ccc3N3CCOCC3)nn2)cc1Nc1nccc(-c2cccnc2)n1 | 9.99 | 17500 | 2.43 | – | – | –
COc1ccc(-n2cc(-c3ccc(C)c(Nc4nccc(-c5cccnc5)n4)c3)nn2)cc1 | > 30 | > 30000 | – | – | – | –
Cc1ccc(-c2nnc(-c3ccc(CN4CCN(C)CC4)cc3)o2)cc1Nc1nccc(-c2cccnc2)n1 | 4.9 | 570 | 1.78 | – | 7.63 | –
Cc1ccc(-c2nnc(-c3cccnc3)o2)cc1Nc1nccc(-c2cccnc2)n1 | > 30 | > 30000 | > 30 | – | – | –
Cc1ccc(-c2cn(-c3ccc(CN4CCN(C)CC4)cc3)nn2)cc1Nc1nccc(-c2cccnc2)n1 | 4.7 | 6740 | 6.16 | – | 4.15 | –
Cc1nnc(-c2ccc(C)c(Nc3nccc(-c4cccnc4)n3)c2)o1 | > 30 | > 30000 | 18 | – | – | –
Cc1ccc(-c2nnc(-c3ccc(CN4CCN(CCO)CC4)cc3)o2)cc1Nc1nccc(-c2cccnc2)n1 | 4.85 | 810 | 4.53 | – | – | –
Cc1ccc(-c2nnc(-c3ccc(C)c(C(F)(F)F)c3)o2)cc1Nc1nccc(-c2cccnc2)n1 | > 30 | > 30000 | > 30 | – | – | –
Cc1ccc(-c2nnc(-c3ccc(CN4CCN(C)CC4)c(C(F)(F)F)c3)o2)cc1Nc1nccc(-c2cccnc2)n1 | 0.51 | 50 | 0.58 | – | 2.17 | 30
Cc1ccc(-n2cc(CCO)nn2)cc1Nc1nccc(-c2cccnc2)n1 | 10.7 | 9100 | 6.54 | – | – | –
Cc1ccc(-c2nnc(-c3ccc(CN4CCN(CCN=C=S)CC4)cc3)o2)cc1Nc1nccc(-c2cccnc2)n1 | 0.92 | 290 | 0.37 | – | – | –
COc1ccc(-c2cn(-c3ccc(C)c(Nc4nccc(-c5cccnc5)n4)c3)nn2)cc1C(F)(F)F | 11.2 | 21200 | 30 | – | – | –

Compound | IC50 (K562 [1]) [µM] | IC50 [2] [nM] | IC50 [3] [µM] | IC50 (K562 [4]) [nM] | CC50 [5] [µM] | Ratio IC50 [6]
Cc1ccc(-c2cn(-c3ccc(CN4CCCC4)cc3)nn2)cc1Nc1nccc(-c2cccnc2)n1 | 3.89 | 1570 | 5.42 | – | – | –
Cc1ccc(-n2cc(-c3ccc(CN4CCN(C)CC4)c(C(F)(F)F)c3)nn2)cc1Nc1nccc(-c2cccnc2)n1 | 0.04 | 20 | 1.27 | – | 8.18 | –
Cc1ccc(-n2cc(CCCCO)nn2)cc1Nc1nccc(-c2cccnc2)n1 | 11.2 | – | – | – | – | –
COc1cc(/C=C/C(=O)CC(=O)/C=C/c2ccc(OCCN3CCN(Cc4ccc(-c5nnc(-c6ccc(C)c(Nc7nccc(-c8cccnc8)n7)c6)o5)cc4)CC3)c(OC)c2)ccc1O | > 30 | > 30000 | > 30 | – | – | –
Cc1ccc(-c2cn(-c3ccccc3N3CCOCC3)nn2)cc1Nc1nccc(-c2cccnc2)n1 | 5.86 | 1490 | 0.44 | – | – | 30
Cc1ccc(-c2nnc(-c3ccc(CN4CCN(CCO)CC4)c(C(F)(F)F)c3)o2)cc1Nc1nccc(-c2cccnc2)n1 | 1.81 | 390 | 0.98 | – | – | –
Cc1ccc(-c2nnc(-c3ccc(CN4CCN(CCN)CC4)c(C(F)(F)F)c3)o2)cc1Nc1nccc(-c2cccnc2)n1 | 0.3 | 20 | 0.48 | – | – | 30
Cc1ccc(-n2cc(-c3cc(C(F)(F)F)cc(C(F)(F)F)c3)nn2)cc1Nc1nccc(-c2cccnc2)n1 | 2.65 | 1600 | 9.93 | – | – | –
Cc1ccc(-c2nnc(-c3ccc(CN4CCN(CCN=C=S)CC4)c(C(F)(F)F)c3)o2)cc1Nc1nccc(-c2cccnc2)n1 | 0.5 | 70 | 0.94 | – | – | –
Cc1ccc(-n2cc(C(C)O)nn2)cc1Nc1nccc(-c2cccnc2)n1 (stereo not drawn) | 15.3 | 25500 | 12.7 | – | – | –
C=CC(=O)NCCN1CCN(Cc2ccc(-c3nnc(-c4ccc(C)c(Nc5nccc(-c6cccnc6)n5)c4)o3)cc2C(F)(F)F)CC1 | 0.6 | 2660 | – | – | – | –
Cc1ccc(-c2nnc(-c3ccc(F)c(C(F)(F)F)c3)o2)cc1Nc1nccc(-c2cccnc2)n1 | 29.7 | > 30000 | > 30 | – | – | –
Cc1ccc(-c2cn(-c3ccc(N4CCOCC4)cc3)nn2)cc1Nc1nccc(-c2cccnc2)n1 | 23.4 | > 30000 | 5.28 | – | – | –
Cc1ccc(-c2cn(-c3ccc(CN4CCCCC4)cc3)nn2)cc1Nc1nccc(-c2cccnc2)n1 | 3.29 | 740 | 1.75 | – | – | –
Cc1ccc(-c2cn(-c3ccc(CN4CCOCC4)cc3)nn2)cc1Nc1nccc(-c2cccnc2)n1 | 22.6 | 6960 | 1.32 | – | – | –
Cc1ccc(NC(=O)c2ccc(CN3CCN(C)CC3)cc2)cc1Nc1nccc(-c2cccnc2)n1 [IMATINIB] | – | 30 | 16.7 | – | 20.5 | –
